This note sets out measurements from ChEMBL document CHEMBL1781963, “Discovery of novel hepatoselective HMG-CoA reductase inhibitors for treating hypercholesterolemia: a bench-to-bedside case study on tissue selective drug distribution” (Bioorg Med Chem Lett, 2011).

In data set [1] the target is T1, 3-hydroxy-3-methylglutaryl-coenzyme A reductase (Rattus norvegicus, UniProt P51639).
T1 sequence (P51639 whole entry): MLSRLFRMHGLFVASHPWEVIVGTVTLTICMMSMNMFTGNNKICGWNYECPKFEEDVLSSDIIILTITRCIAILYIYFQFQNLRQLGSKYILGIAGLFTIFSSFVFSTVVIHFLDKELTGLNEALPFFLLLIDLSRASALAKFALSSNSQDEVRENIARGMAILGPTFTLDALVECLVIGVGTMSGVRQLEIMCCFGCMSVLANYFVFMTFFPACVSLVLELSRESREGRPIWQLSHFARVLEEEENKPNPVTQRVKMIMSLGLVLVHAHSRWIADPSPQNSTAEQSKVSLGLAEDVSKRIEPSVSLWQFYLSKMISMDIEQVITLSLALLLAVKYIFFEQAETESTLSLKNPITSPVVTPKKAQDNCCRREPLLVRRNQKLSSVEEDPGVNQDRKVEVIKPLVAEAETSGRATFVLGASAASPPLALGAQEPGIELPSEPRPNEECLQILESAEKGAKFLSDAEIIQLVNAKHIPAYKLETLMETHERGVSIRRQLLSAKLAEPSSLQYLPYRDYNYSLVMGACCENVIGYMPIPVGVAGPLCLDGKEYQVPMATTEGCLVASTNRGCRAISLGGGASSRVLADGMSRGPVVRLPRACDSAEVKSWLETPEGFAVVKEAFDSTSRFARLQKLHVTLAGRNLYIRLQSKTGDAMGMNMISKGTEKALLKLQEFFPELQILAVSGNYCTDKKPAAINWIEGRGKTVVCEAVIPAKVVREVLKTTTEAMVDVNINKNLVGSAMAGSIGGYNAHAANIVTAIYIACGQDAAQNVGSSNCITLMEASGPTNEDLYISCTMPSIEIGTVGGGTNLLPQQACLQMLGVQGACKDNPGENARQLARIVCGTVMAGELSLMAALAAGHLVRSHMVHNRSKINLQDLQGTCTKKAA
Nature of the data set: Inhibition of HMG-CoA reductase in Sprague-Dawley rat liver microsomes using [14C]HMG-CoA as substrate preincubated for 0.5 hrs before substrate addition measured after 0.75 hrs by beta scintillation counting. More on the design: species or system Microsome. The procedure, abridged: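 Enzyme inhibition was measured in an HMG-CoA reductase preparation from rat microsomes. IC50 is reported as mean ± SEM of n ≥ 2 independent determinations.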
A general note: Microsomes from liver hold many membrane-bound enzymes, among them those of drug oxidation.

The subject of data set [2] is L6. The data set can be described thus: Inhibition of cholesterol synthesis in rat L6 cells assessed as reduction of [14C]-cholesterol level using [14C]-acetic acid preincubated for 3 hrs before addition of [14C]-acetic acid by scintillation counting. Type of data set: functional, cell-based. The method in brief: (§1)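 Cholesterol synthesis inhibition measured in rat hepatocytes and rat myocyte cell line, giving IC50 for each. Mean ± SEM of n ≥ 2 independent determinations.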

The subject of data set [3] is Syrian golden hamster. Nature of the data set: Inhibition of cholesterol synthesis in golden syrian hamster assessed as reduction of [14C]-cholesterol level at 10 mg/kg, po followed by 3 hrs after treated with 80 uCi, ip of [14C]-sodium acetate measured after 5 hrs by liquid scintillation counting relative to control. In kind it is functional. The note with it: Mesocricetus auratus. The method in brief:
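Separate hamster groups dosed po at 10 mg/kg at t = 0 h. 14C sodium acetate ip at t = 3 h, blood 14C cholesterol at t = 5 h. Percent change vs untreated controls, n = 8/group.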

A short description of data set [4]: Lipophilicity, log D of the compound at pH 7.4 by shake flask method. Particulars: buffer. In kind it is physicochemical. The method in brief:
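Log D at pH 7.4 by shake flask.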

Data set [5] has as its system Syrian golden hamster. The data set can be described thus: Inhibition of cholesterol synthesis in golden syrian hamster assessed as reduction of [14C]-cholesterol level at 10 mg/kg, po followed by 2 hrs after treated with 80 uCi, ip of [14C]-sodium acetate measured after 4 hrs by liquid scintillation counting relative to control. Type of data set: functional. Particulars: Mesocricetus auratus. The procedure, abridged:
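Hamsters dosed po at 10 mg/kg at t = 0 h. Intraperitoneal 14C sodium acetate at t = 2 h, blood drawn at t = 4 h for 14C cholesterol. Percent inhibition vs untreated controls, n = 8/group.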

Data set [6] relates to L6. The data set can be described thus: Selectivity ratio of IC50 for cholesterol synthesis in rat L6 cells to IC50 for cholesterol synthesis in rat hepatocytes.
For data set [7], the system named is Hepatocyte. Nature of the data set: Inhibition of cholesterol synthesis in rat hepatocytes assessed as reduction of [14C]-cholesterol level using [14C]-acetic acid preincubated for 4 hrs before addition of [14C]-acetic acid by liquid scintillation counting. Type of data set: functional, cell-based. The procedure, abridged: as §1

Take `O=C(O)C[C@H](O)C[C@H](O)CCn1c(-c2ccc(F)cc2)nc(C(=O)NCc2ccccc2F)c1C1CC1`: the IC50 (usually the point on the concentration scale where inhibition reaches its midpoint) in data set [1] stood at 1.5 nM; in data set [2] it was 27200 nM. In addition, the inhibition in vivo (usually the drop in the measured response relative to a control, in per cent) at 10 mg/kg in data set [3] is -4%. The logD (as a rule, the decadic logarithm of the distribution of all forms, ionised or not, between an organic phase and buffer at a given pH) in data set [4] stood at 0.08.

In turn, `CCc1c(C(=O)NCc2ccccc2)nc(-c2ccc(F)cc2)n1CC[C@@H](O)C[C@@H](O)CC(=O)O` had an IC50 in data set [1] of 123 nM.

`Cc1c(C(=O)NCc2ccccc2)nc(-c2ccc(F)cc2)n1CC[C@@H](O)C[C@@H](O)CC(=O)O`: half-maximal inhibition in data set [1] (IC50) required 94 nM.

`CCCc1c(C(=O)NCc2ccccc2)nc(-c2ccc(F)cc2)n1CC[C@@H](O)C[C@@H](O)CC(=O)O` gave an IC50 in data set [1] of 26 nM.

For `CC(C)c1c(C(=O)NCc2ccccc2)nc(-c2ccc(F)cc2)n1CC[C@@H](O)C[C@@H](O)CC(=O)[O-].[Na+]`, the inhibition in vivo at 10 mg/kg in data set [5] was -53%; in data set [3] it was -7%. Also, the logD in data set [4] came to 0.64. In data set [6], the “Ratio IC50” value is 10100.

With `O=C([O-])C[C@H](O)C[C@H](O)CCn1c(-c2ccc(F)cc2)nc(C(=O)NCc2ccccc2)c1C1CC1.[Na+]`, the IC50 in data set [1] is 1.4 nM; in data set [7], 0.2 nM; in data set [2], 632 nM. In addition, the inhibition in vivo at 10 mg/kg in data set [5] is -58%. For the same molecule, the logD in data set [4] was 0.03. In addition, in data set [6], the “Ratio IC50” value is listed as 3160.

Turning to `Cc1ccc(CNC(=O)c2nc(-c3ccc(F)cc3)n(CC[C@@H](O)C[C@@H](O)CC(=O)[O-])c2C2CC2)cc1.[Na+]`, the half-inhibitory concentration (IC50) in data set [1] was 1.7 nM; in data set [7], 0.1 nM; in data set [2] it was 178 nM. For the same molecule, the inhibition in vivo at 10 mg/kg in data set [5] was -79%; in data set [3], -36%. Also, the logD in data set [4] turned out to be 0.45. Besides, in data set [6], the “Ratio IC50” value is given as 1780.

As to `Cc1cccc(CNC(=O)c2nc(-c3ccc(F)cc3)n(CC[C@@H](O)C[C@@H](O)CC(=O)[O-])c2C2CC2)c1.[Na+]`, the IC50 worked out at 7.2 nM in data set [1], 0.3 nM in data set [7] and 532 nM in data set [2]. In addition, the inhibition in vivo at 10 mg/kg is -54% in data set [5] and -50% in data set [3]. This molecule had a logD in data set [4] of 0.47. The “Ratio IC50” value in data set [6] was found to be 1770.

For `Cc1ccccc1CNC(=O)c1nc(-c2ccc(F)cc2)n(CC[C@@H](O)C[C@@H](O)CC(=O)[O-])c1C1CC1.[Na+]`, the concentration for half-maximal inhibition (IC50) in data set [1] was found to be 4.9 nM; in data set [7], 0.1 nM; in data set [2], 4850 nM. For the same molecule, in data set [3], the inhibition in vivo at 10 mg/kg was found to be 0%. Moreover, the logD in data set [4] worked out at 0.44. The “Ratio IC50” value in data set [6] is on record as 48500.

Regarding `COc1ccc(CNC(=O)c2nc(-c3ccc(F)cc3)n(CC[C@@H](O)C[C@@H](O)CC(=O)[O-])c2C2CC2)cc1.[Na+]`, the IC50 in data set [1] came to 1.2 nM; in data set [7], 0.2 nM; in data set [2], 6400 nM. Moreover, in data set [5], the inhibition in vivo at 10 mg/kg is -60%. Moreover, the logD in data set [4] was 0.02. Besides, the “Ratio IC50” value in data set [6] amounted to 32000.

In the case of `COc1cccc(CNC(=O)c2nc(-c3ccc(F)cc3)n(CC[C@@H](O)C[C@@H](O)CC(=O)[O-])c2C2CC2)c1.[Na+]`, the IC50 in data set [1] is 1.2 nM; in data set [7] it was 0.2 nM; in data set [2] it was 538 nM. The inhibition in vivo at 10 mg/kg in data set [5] was -53%; in data set [3], -42%. The molecule also had a logD in data set [4] of 0.11. For the same molecule, the “Ratio IC50” value in data set [6] was determined as 2960.

For `COc1ccccc1CNC(=O)c1nc(-c2ccc(F)cc2)n(CC[C@@H](O)C[C@@H](O)CC(=O)[O-])c1C1CC1.[Na+]`, the IC50 in data set [1] turned out to be 7 nM; in data set [7] it was 0.1 nM; in data set [2], 10700 nM. This molecule also registered a logD in data set [4] of 0.16. For the same molecule, the “Ratio IC50” value in data set [6] stood at 107000.

As to `O=C([O-])C[C@H](O)C[C@H](O)CCn1c(-c2ccc(F)cc2)nc(C(=O)NCc2ccc(F)cc2)c1C1CC1.[Na+]`, the IC50 amounted to 3.4 nM in data set [1], 0.7 nM in data set [7] and 1620 nM in data set [2]. The inhibition in vivo at 10 mg/kg in data set [3] came to 0%. The same molecule gave a logD in data set [4] of 0.17. Besides, in data set [6], the “Ratio IC50” value was 2310.

In the case of `O=C([O-])C[C@H](O)C[C@H](O)CCn1c(-c2ccc(F)cc2)nc(C(=O)NCc2ccc(F)c(F)c2)c1C1CC1.[Na+]`, the IC50 was 1.2 nM in data set [1], 0.5 nM in data set [7] and 2780 nM in data set [2]. Further, the inhibition in vivo at 10 mg/kg in data set [3] is -8%. In addition, the “Ratio IC50” value in data set [6] came out at 5560.

Regarding `O=C([O-])C[C@H](O)C[C@H](O)CCn1c(-c2ccc(F)cc2)nc(C(=O)NCc2ccc(F)cc2F)c1C1CC1.[Na+]`, the IC50 in data set [1] came to 1.2 nM; in data set [7] it was 0.2 nM; in data set [2], 4870 nM. Also, the inhibition in vivo at 10 mg/kg in data set [5] is -46%. The “Ratio IC50” value in data set [6] amounted to 24350.

As for `Cc1ccc(CNC(=O)c2nc(-c3ccc(F)cc3)n(CC[C@@H](O)C[C@@H](O)CC(=O)[O-])c2C2CC2)cc1F.[Na+]`, the results for the IC50 in data set [1], in data set [7] and in data set [2] were 4.1 nM, 0.1 nM and 224 nM, respectively. In data set [4], this molecule came in with a logD of 0.69. Also, in data set [6], the “Ratio IC50” value is given as 2240.

As for `COc1ccc(CNC(=O)c2nc(-c3ccc(F)cc3)n(CC[C@@H](O)C[C@@H](O)CC(=O)[O-])c2C2CC2)cc1F.[Na+]`, the values for the IC50 in data set [1], in data set [7] and in data set [2] were 3.7 nM, 0.2 nM and 890 nM, respectively. In addition, the inhibition in vivo at 10 mg/kg in data set [5] was -36%; in data set [3], 0%. Moreover, the “Ratio IC50” value in data set [6] was 4450.

For `NC(=O)c1ccc(CNC(=O)c2nc(-c3ccc(F)cc3)n(CC[C@@H](O)C[C@@H](O)CC(=O)[O-])c2C2CC2)cc1.[Na+]`, the IC50 in data set [1] was 7.2 nM; in data set [7], 0.4 nM; in data set [2], over 100000 nM. The inhibition in vivo at 10 mg/kg in data set [3] stood at 0%. In data set [4], this molecule displayed a logD of -1.1. The Ratio IC50 in data set [6] was over 250000.

Regarding `CN(C)S(=O)(=O)c1ccc(CNC(=O)c2nc(-c3ccc(F)cc3)n(CC[C@@H](O)C[C@@H](O)CC(=O)[O-])c2C2CC2)cc1.[Na+]`, the IC50 in data set [1] is 4.9 nM; in data set [7], 0.5 nM; in data set [2], over 100000 nM. Besides, in data set [3], the inhibition in vivo at 10 mg/kg is 0%. Besides, in data set [4], the logD is -0.46. For the same molecule, the Ratio IC50 in data set [6] is over 200000.
